experiment: Toxicity liver stage against HepG2, at 10uM; format: cell-based; parameters: test concentration 10 uM, cell line HepG2-A16-CD81EGFP; conditions: human, HepG2-A16-CD81EGFP cells; read-out: INHIBITION
Outline: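 Uninfected HepG2-A16-CD81EGFP cells, 3 × 10^3 per well, 1536-well, plated on prespotted compound at 10 μM final, parasite-free screening media added to match infected plates; puromycin 10 μM positive, DMSO 0.5% negative; run in parallel with 48 h PbLuc assay at 37 °C, 5% CO2; viability by CellTiter-Glo luminescence, normalized to controls.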

SMILES | cytotoxicity at 10 µM
Nc1ccnc(N2CCC(c3nccn3CC3CC3)CC2)n1 | -0.0638%
O=C(N1CCC(Oc2ccncc2)C1)C1(c2ccccc2F)CC1 (stereo not drawn) | -10.4%
CCN1CCN(C(=O)c2ccc3c(c2)OCC(=O)N3)[C@H]2CS(=O)(=O)C[C@H]21 | -49.6%
CCN(Cc1ccccc1C)S(C)(=O)=O | 9.23%
NC(=O)c1cnn2c1NCC(CNCCc1ccco1)C2 (stereo not drawn) | 1.46%
CN(C)c1ncccc1C(=O)N1CCCN(c2cccnn2)CC1 | 9.41%
Cc1cccc(C2(C(=O)NCCCn3cccn3)CC2)c1 | -7.66%
Cc1oc(C)c(C(=O)N2CCCN(c3nccs3)CC2)c1C | 1.53%
COC(=O)CC(c1ccc(OC)c(O)c1)c1oc(C)cc(=O)c1O (stereo not drawn) | -0.634%
Cc1ncsc1CN1C[C@H](C(=O)NC2CCCC2)[C@@H]2CCO[C@@H]2C1 | 8.04%
CCC1=N[C@@]2(CC[C@@H]3CN(S(C)(=O)=O)C[C@@H]32)C(=O)N1CC(C)C | 2.58%
COCc1cc(CC2(NC3CCCCC3)COC2)no1 | 0.66%
Cn1c(NCC(O)c2ccccc2F)c(C#N)c(=O)n(C)c1=O (stereo not drawn) | -12.5%
COCC1CN(C(=O)COc2ccc(C)cc2)Cc2cn(C)nc21 (stereo not drawn) | 2.49%
CC(C)(CO)CCCNC(=O)N1CCc2c(F)ccc(F)c2C1 | -2.18%
Cc1occc1CNC(=O)N(CCCO)C1CCc2ccccc21 (stereo not drawn) | -0.842%
CCOCCCC(=O)Nc1ccc(OCc2noc(C3CC3)n2)cc1 | 44.4%
Cc1cccnc1CC(C)N(C)C(=O)c1ccoc1C (stereo not drawn) | -12.6%
COc1ccccc1[C@@H]1CN(Cc2ccc3nsnc3c2)C[C@H]1C(=O)O | -4.18%
Cn1cccc1C(=O)N1C[C@H]2CN(CC3CC3)C(=O)[C@H]2C1 | -103%
CN1CCCC2(CCN(c3cc(C(F)(F)F)nc(N(C)C)n3)C2)C1=O (stereo not drawn) | 13.1%
CCNC(=O)CN(CC)Cc1nc2c(F)cccc2n1CC | 9.57%

SMILES | cytotoxicity at 10 µM
OCCn1nccc1C1CCN(CCOc2ccc(Cl)cc2)CC1 | -4.68%
CCc1nc(CC(=O)N2CCCC2Cn2cccn2)cs1 (stereo not drawn) | -2.6%
CC(C)n1cnc2c1C(C(=O)NCCC#N)N(Cc1ccccc1)CC2 (stereo not drawn) | -7.2%
N#Cc1ccc(S(=O)(=O)N2CSCC2C(=O)NCC(F)(F)F)cc1 (stereo not drawn) | -7.6%
CN(CCCC1CCCC1)C(=O)c1cc(CN2CCC(O)CC2)on1 | 5.21%
CC(=O)N1CCC[C@H]1C(=O)N(C)CCCOc1ccccc1 | -1.18%
CCc1nccn1C1CCCN(C(=O)c2ccc(N(C)C)nn2)C1 (stereo not drawn) | 3.19%
CC(C)Cc1cc(C(=O)N2CC(OCc3ccccc3F)C2)n(C)n1 | 8.92%
COc1ccccc1-c1csc(-c2cccc(C(=O)O)c2)n1 | 12.3%
Cn1nc(C2CCCN2)c2c(C(=O)NCC(F)(F)F)cc(C3CC3)nc21 (stereo not drawn) | 13.1%
CC(Nc1nc2c(cnn2C)c(=O)[nH]1)c1ccc(F)cc1 (stereo not drawn) | 16.6%
CC(C)(C)c1ccc2c(c1)CCN2C(=O)c1ccc(=O)[nH]n1 | 2.87%
CCn1c(Nc2ccccc2OC)nc2c(C)nn(C)c2c1=O | 15.8%
CN(Cc1ccc2c(c1)OCO2)C(=O)C1CC(c2cccc(F)c2)=NO1 (stereo not drawn) | 10.7%
CCCc1nc(NCC(=O)N2CCOCC2)c2c(n1)c(C)nn2CC | 12.2%
Cc1nccc(N2CCC(Cc3cccc(C(=O)O)c3)CC2)n1 | -135%
C(=C\c1ccc(CN2CCCC2)cn1)/c1ccccc1 | 9.81%
Cn1c(N)c2c(=O)n(C)c(-c3ccccc3)cc2c(C#N)c1=O | 1.57%
CS(=O)(=O)CCOc1nc(-c2ccccc2Cl)no1 | -11.2%
CCNC(=O)C(C)NC(=O)c1cnc(-c2ccc(C)cc2C)s1 (stereo not drawn) | -18.7%
COc1ccc(OC2CCN(C(=O)[C@@H](N)Cc3c[nH]cn3)CC2)cc1 | 0.653%
Cc1ccccc1OC1CCN(CC(=O)Nc2cn(C)nc2C)CC1 | -0.0825%

SMILES | cytotoxicity at 10 µM
Cc1cc(N2CCC(C(=O)NC3CC3)CC2)nc(-c2ccncc2)n1 | -17%
COc1cccc2c(=O)n(Cc3cc(C4CC4)[nH]n3)cnc12 | 3.76%
COCCC(=O)N1C[C@H]2CN(Cc3cccnc3)C(=O)[C@H]2C1 | -0.95%
COc1ccc(OC)c(CNCc2ccnc(N3CCCCC3)c2)c1 | 0.25%
Cc1cnn(CC(=O)N2CCC3(CCC(=O)N(C4CCCC4)C3)CC2)c1 | 3.03%
CN(C)c1cc(CNC(=O)C2COc3ccccc3O2)ccn1 (stereo not drawn) | 2.5%
C[C@H]1C[C@H]2CN(C(=O)CC3CC3)CC[C@H]2O1 | -67.8%
Cc1noc(C)c1CN1CCC2(CC1)CN(c1ccccn1)CCO2 | -3%
Cn1cc(CN2CC[C@H]3OCC[C@@H](C(=O)NCc4ccco4)[C@@H]3C2)cn1 | 6.79%
CN(C)c1ccc(C(=O)N2CCN(Cc3cscn3)CC2)cn1 | -4.57%
COc1cc(N2CCC3(CCCN(C(=O)c4cccnc4)C3)C2)ncn1 (stereo not drawn) | -149%
O=C1[C@H]2CN(S(=O)(=O)C3CC3)C[C@H]2CN1Cc1cccnc1 | -0.0545%
CC(C)Oc1cccc(CN2CCC(c3n[nH]c4ncccc34)CC2)c1 | -6.15%
Cn1ccnc1C(NCc1csc(Br)c1)c1ccccc1 (stereo not drawn) | -0.12%
Cc1cccc(N2CCC(N3CCCC4(CN(C)C(=O)O4)C3)CC2)c1C (stereo not drawn) | -12.8%
CCN(Cc1noc(CC(C)C)n1)Cc1cccc(F)c1O | -44%
Cc1ncsc1CCN1CCC(N(C)Cc2noc(C(C)C)n2)C1 (stereo not drawn) | 2.17%
COc1cccc(CNC(=O)c2ccccc2-n2cnc(CN)c2)c1 | -17%
c1cnc(N2CCC(c3nccn3CC3CC3)CC2)nc1 | -7.28%
CN(Cc1cnccn1)c1cncc(Br)c1 | -8.46%
CS(=O)(=O)NCC1CCCN(C(=O)c2ccc(F)c(F)c2)C1 (stereo not drawn) | -10.3%
CCc1[nH]c2c(CNc3nc(C)cc(NC)n3)cc(C)cc2c1C | -22.4%

SMILES | cytotoxicity at 10 µM
c1ccc(CCN2CCCC(c3noc(C4CC4)n3)C2)cc1 (stereo not drawn) | -3.62%
CNc1cc2c(nn1)CCN(C(=O)c1ccc(-n3nccc3C)cc1)C2 | -5.44%
CN(C)C(=O)N1C[C@H]2CN(Cc3cccc(F)c3)C(=O)[C@H]2C1 | 4.61%
CCCN1C[C@@H]2CC[C@H]1CN(C(=O)Cc1c(C)[nH]c(CC)nc1=O)C2 | -0.529%
CC(C)Cc1nc(CN2CC(=O)N(C)c3ccccc3C2=O)no1 | -6.7%
Cc1ccccc1C1CCN(C(=O)CCNC(=O)C(C)(C)C)C1 (stereo not drawn) | -5.47%
CCC(=O)N1CCC(O)(c2ncc(OC)nc2OC)CC1 | 3.03%
CN(CC(=O)N1CCCCC1c1nccs1)C1CC1 (stereo not drawn) | 10.2%
Cc1cc(-c2cnc(N3CCNC(=O)C3)nc2-c2ccc(C)o2)on1 | -5.77%
COc1cccc(OC)c1CN1CC(=O)N(c2ccc(C)cc2)CC1C (stereo not drawn) | 1.64%
COCc1noc(Cn2c(=O)[nH]c3ccccc32)n1 | 4.84%
O=S(=O)(CCCN1CCCC1Cn1cccn1)c1ccccc1 (stereo not drawn) | -5.18%
CN(C)C(=O)N1CC[C@@H](O)[C@@H]1Cc1cnn(C)c1 | 7.02%
CCCC(=O)NC(C)c1nnc2n1CCC2 (stereo not drawn) | -0.645%
Fc1ccccc1OC1CCN(CCn2cc3ccccc3n2)CC1 | 9.25%
O=C1CO[C@@H]2CN(CC3CC3)C[C@H]2N1Cc1cccc(F)c1 | -69.9%
c1cc2c(cc1-c1noc3c1CN(C1CCSC1)CC3)OCO2 (stereo not drawn) | -16.9%
Cc1cc(NC(=O)CN2CCCC2c2c(C)nn(C)c2C)on1 (stereo not drawn) | -2.9%
COCCN1C[C@@H](C)[C@@]2(COCCN(C(=O)c3ccccn3)C2)C1 | 9.58%
CC(C)c1nc2n(n1)CC(NCc1nc(-c3cccnc3)no1)CC2 (stereo not drawn) | 4.04%
Cc1nc(=O)c(CC(=O)N2C[C@H]3CC[C@@H](C2)N(CC2CCC2)C3)c(C)[nH]1 | 9.6%
Cc1n[nH]c(C2CN(C(=O)c3scnc3C)CCO2)n1 (stereo not drawn) | 10.6%

SMILES | cytotoxicity at 10 µM
COc1ccc(CCN(C)C(=O)c2cc(C(C)=O)c[nH]2)cc1OC | 5.38%
Cc1cc(CNC(=O)Cc2c(C)nc3cc(=O)[nH]n3c2C)no1 | -7.36%
Cn1nc(-c2cccs2)cc1[C@H]1CN2CC[C@H]1C[C@@H]2CNS(C)(=O)=O | -1.39%
O=C(NC1(c2nnn(Cc3ccncc3)n2)CCCC1)c1ccccc1 | 21%
COc1cc(N2CCC3(CC2)CN(S(C)(=O)=O)c2ccccc23)ncn1 | 12.8%
COCc1ccc(C(=O)N2CCC(Oc3ccccc3OC)CC2)s1 | 5.79%
CCc1nc(CN2CCCN(c3nccs3)CC2)no1 | -6.44%
CN1CCNC(=O)C1CC(=O)NCCc1cnn(-c2ccccc2)c1 (stereo not drawn) | 2.53%
COc1ccc(OCCCNCCn2cccn2)cc1 | -20%
CC1CCCN(Cc2c(C3CCOCC3)[nH]c3ncccc23)C1 (stereo not drawn) | -2.03%
COc1cc(I)c(Cl)cc1C(=O)N(C)C | 11%
CC(C)C(NC(=O)c1ccc(Cl)cc1Cl)C(=O)Nc1cnn(C)c1 (stereo not drawn) | -2.65%
Cc1nc(CN2CCOC(c3nc(C(C)C)n[nH]3)C2)oc1C (stereo not drawn) | -7.98%
Cc1nc(CNCc2ccc(N3CCN(C)CC3)nc2)cs1 | -5.33%
COc1c(CNCCNC(=O)c2ccc(C)c(F)c2)c(C)nn1C | -3.33%
Cc1csc(CNc2cnn(CC(C)C)c2)n1 | -6.63%
COc1ccc(CC(=O)Nc2cccnc2N2CCCC2)cc1OC | -22.6%
Cc1nc(NS(=O)(=O)c2ccc(C)c(Br)c2)no1 | 11.2%
COc1cc(OC)cc(C(=O)N2CCOCC2c2[nH]ncc2C)c1 (stereo not drawn) | 7.83%
CCc1ccc(C(=O)NCC2CCCN2CC)o1 (stereo not drawn) | 0.632%
